Among the data in ChEMBL document CHEMBL4028879, “Structure-Activity Relationship Studies of Pyrimido[5,4-b]indoles as Selective Toll-Like Receptor 4 Ligands” (J Med Chem, 2017) are Activity, viability and EC50 values, retold here.

Data set [1] deals with T1, Toll-like receptor 4 (Mus musculus) (UniProt Q9QUK6).
T1 sequence (whole entry): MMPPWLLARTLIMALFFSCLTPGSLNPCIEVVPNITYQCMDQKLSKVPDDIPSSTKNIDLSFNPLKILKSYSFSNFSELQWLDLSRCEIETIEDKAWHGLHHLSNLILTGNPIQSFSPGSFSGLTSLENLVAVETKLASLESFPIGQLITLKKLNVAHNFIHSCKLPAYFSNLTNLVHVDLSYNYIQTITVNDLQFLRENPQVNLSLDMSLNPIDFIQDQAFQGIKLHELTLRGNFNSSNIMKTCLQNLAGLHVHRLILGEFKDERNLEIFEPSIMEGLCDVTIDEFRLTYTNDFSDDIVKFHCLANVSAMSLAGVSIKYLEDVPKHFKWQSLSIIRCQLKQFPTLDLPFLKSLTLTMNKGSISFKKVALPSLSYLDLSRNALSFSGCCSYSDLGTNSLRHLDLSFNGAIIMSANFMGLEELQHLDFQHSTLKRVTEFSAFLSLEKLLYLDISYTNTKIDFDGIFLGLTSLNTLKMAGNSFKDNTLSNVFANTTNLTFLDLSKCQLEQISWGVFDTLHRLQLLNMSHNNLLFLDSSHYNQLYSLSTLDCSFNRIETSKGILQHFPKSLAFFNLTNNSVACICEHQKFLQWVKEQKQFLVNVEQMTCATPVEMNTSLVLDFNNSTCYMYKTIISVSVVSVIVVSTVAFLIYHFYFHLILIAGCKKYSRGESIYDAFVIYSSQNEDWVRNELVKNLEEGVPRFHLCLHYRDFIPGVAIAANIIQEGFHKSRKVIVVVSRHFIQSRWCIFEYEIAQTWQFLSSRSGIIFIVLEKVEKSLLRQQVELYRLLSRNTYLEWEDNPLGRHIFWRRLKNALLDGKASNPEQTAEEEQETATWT
As to the kind of experiment: Agonist activity at mouse TLR4 expressed in HEK293 blue cells assessed as induction of NF-kappaB activation-mediated SEAP production by measuring AUC after 20 to 24 hrs by colorimetric assay relative to N-cyclohexyl-2-(5-methyl-4-oxo-3-phenyl-4,5-dihydro-3H-pyrimido[5,4-b]indol-2-ylthio)acetamide. The data set is classed as cell-based.

Data set [2] addresses T2, Toll-like receptor 4 (Homo sapiens, UniProt O00206). The experiment in a line: Agonist activity at human TLR4 expressed in HEK293 blue cells assessed as induction of NF-kappaB activation-mediated SEAP production by measuring AUC after 20 to 24 hrs by colorimetric assay relative to N-cyclohexyl-2-(5-methyl-4-oxo-3-phenyl-4,5-dihydro-3H-pyrimido[5,4-b]indol-2-ylthio)acetamide. The data set is classed as cell-based.

The target in data set [3] is T1, Toll-like receptor 4 (Mus musculus). As to the kind of experiment: Agonist activity at TLR4 in C57BL/6 mouse primary BMDC assessed as induction of IL-6 release at 5 uM after 18 hrs by ELISA relative to N-cyclohexyl-2-(5-methyl-4-oxo-3-phenyl-4,5-dihydro-3H-pyrimido[5,4-b]indol-2-ylthio)acetamide. Background: In an ELISA, binding on a coated surface is turned into a signal by an enzyme label.

A short description of data set [4]: Cytotoxicity against C57BL/6 mouse primary BMDC assessed as cell viability at 5 uM after 18 hrs by MTT assay relative to control. Particulars: primary BMDC (bone marrow-derived dendritic cells), read-out: Activity. It counts as cell-based.
The target in data set [5] is T2, Toll-like receptor 4. The experiment in a line: Agonist activity at human TLR4 expressed in HEK293 blue cells assessed as induction of NF-kappaB activation-mediated SEAP production after 20 to 24 hrs by colorimetric assay. It counts as cell-based. In outline:
(§1)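 HEK-Blue cells expressing human or mouse TLR4, 2.5 × 10⁴/well in DMEM with 10% FBS, pyruvate, glutamine and antibiotics. Graded doses from 20 mM DMSO stocks, final DMSO 0.05%. Supernatants harvested after 20–24 h; SEAP read by colorimetric substrate at 630 nm. EC50 taken as the concentration giving 50% of maximal activation. LPS 100 ng/mL served as positive control.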

Data set [6] deals with T3, Toll-like receptor 4 (Mus musculus, UniProt Q9QUK6).
T3 sequence (Q9QUK6 whole entry): T1 sequence (whole entry)
As to the kind of experiment: Agonist activity at mouse TLR4 expressed in HEK293 blue cells assessed as induction of NF-kappaB activation-mediated SEAP production after 20 to 24 hrs by colorimetric assay. It counts as cell-based. In short, it runs like this:
as §1

T2 sequence (O00206 whole entry): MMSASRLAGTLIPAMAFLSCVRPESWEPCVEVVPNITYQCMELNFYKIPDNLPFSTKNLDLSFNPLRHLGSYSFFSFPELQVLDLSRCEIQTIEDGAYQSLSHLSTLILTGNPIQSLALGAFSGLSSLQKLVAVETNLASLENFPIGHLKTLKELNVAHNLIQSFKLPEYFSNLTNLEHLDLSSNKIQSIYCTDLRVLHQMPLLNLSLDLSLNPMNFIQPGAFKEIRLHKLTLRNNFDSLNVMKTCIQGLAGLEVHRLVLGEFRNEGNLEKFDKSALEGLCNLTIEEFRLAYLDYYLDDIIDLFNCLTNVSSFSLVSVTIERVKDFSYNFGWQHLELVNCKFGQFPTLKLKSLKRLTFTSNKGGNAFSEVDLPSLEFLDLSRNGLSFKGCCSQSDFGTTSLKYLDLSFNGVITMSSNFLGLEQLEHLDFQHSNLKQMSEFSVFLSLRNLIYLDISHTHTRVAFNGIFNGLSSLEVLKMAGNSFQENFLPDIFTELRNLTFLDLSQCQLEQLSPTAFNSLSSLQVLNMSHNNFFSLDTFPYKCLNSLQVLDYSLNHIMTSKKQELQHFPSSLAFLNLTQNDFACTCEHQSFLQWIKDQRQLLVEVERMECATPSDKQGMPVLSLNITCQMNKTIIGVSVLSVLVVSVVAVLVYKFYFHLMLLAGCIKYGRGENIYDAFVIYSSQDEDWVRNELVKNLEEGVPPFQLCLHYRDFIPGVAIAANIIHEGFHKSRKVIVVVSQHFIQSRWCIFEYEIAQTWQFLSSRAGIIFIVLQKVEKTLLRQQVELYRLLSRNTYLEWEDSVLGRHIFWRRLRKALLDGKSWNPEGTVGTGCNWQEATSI

As to `Cn1ccc2nc(SCC(=O)NC3CCCCC3)n(-c3ccccc3)c(=O)c21`, the Activity in data set [1] is 5%; at Toll-like receptor 4 [2], 17%; in data set [3], 1%. Besides, in data set [4], the viability at 18 h, 5 µM is 117%. Further, the concentration giving a half-maximal response (EC50) on Toll-like receptor 4 [5] and at Toll-like receptor 4 [6] was greater than 10 µM each time.

For `Cn1c2ccc(-c3cccc4ccccc34)cc2c2nc(SCC(=O)NC3CCCCC3)n(-c3ccccc3)c(=O)c21`, the Activity in data set [1] was determined as 38%; at Toll-like receptor 4 [2] it was 72%; in data set [3], 80%. In addition, in data set [4], the viability at 18 h, 5 µM was 102%. For the same compound, the EC50 at Toll-like receptor 4 [5] was 2.12 µM; at Toll-like receptor 4 [6], 2.58 µM.

With `Cn1c2ccc(N)cc2c2nc(SCC(=O)NC3CCCCC3)n(-c3ccccc3)c(=O)c21`, the values for the Activity (in data set [1]; on Toll-like receptor 4 [2]; in data set [3]) were 3%, 17% and 0%, respectively. The viability at 18 h, 5 µM in data set [4] was 102%. Besides, the concentration giving a half-maximal response (EC50) at Toll-like receptor 4 [5] and at Toll-like receptor 4 [6] was greater than 10 µM each time.

Regarding `Cc1c(C)n(C)c2c(=O)n(-c3ccccc3)c(SCC(=O)NC3CCCCC3)nc12`, the results for the Activity (in data set [1]; at Toll-like receptor 4 [2]; in data set [3]) were 22%, 12% and 81%, respectively. The viability at 18 h, 5 µM in data set [4] is 100%. For the same compound, the EC50 at Toll-like receptor 4 [5] and on Toll-like receptor 4 [6] was greater than 10 µM each time.

As for `Cn1c2ccccc2c2nc(NCCC(=O)NC3CCCCC3)n(-c3ccccc3)c(=O)c21`, the Activity in data set [1] was 2%; at Toll-like receptor 4 [2], 8%; in data set [3], 0%. Further, the viability at 18 h, 5 µM in data set [4] stood at 92%. The EC50 at Toll-like receptor 4 [5] and on Toll-like receptor 4 [6] was greater than 10 µM in each case.

On to `O=c1c2[nH]c3ccccc3c2nc(SCCCC2CCCCC2)n1-c1ccccc1`, for which the results for the Activity (in data set [1]; at Toll-like receptor 4 [2]; in data set [3]) were 1%, 9% and 0%, respectively. In data set [4], the viability at 18 h, 5 µM was determined as 57%. Moreover, the concentration giving a half-maximal response (EC50) on Toll-like receptor 4 [5] and on Toll-like receptor 4 [6] was greater than 10 µM throughout.

For `O=C(CSc1nc2cc[nH]c2c(=O)n1-c1ccccc1)NC1CCCCC1`, the Activity is 4% in data set [1], 7% on Toll-like receptor 4 [2] and 0% in data set [3]. The viability at 18 h, 5 µM in data set [4] was found to be 99%. The EC50 at Toll-like receptor 4 [5] and at Toll-like receptor 4 [6] was greater than 10 µM throughout.

`Cn1c2ccccc2c2nc(OCC(=O)NC3CCCCC3)n(-c3ccccc3)c(=O)c21`: the Activity came to 1% in data set [1], 9% on Toll-like receptor 4 [2] and 0% in data set [3]. The viability at 18 h, 5 µM in data set [4] amounted to 58%. The concentration for a half-maximal effect (EC50) on Toll-like receptor 4 [5] and on Toll-like receptor 4 [6] was greater than 10 µM throughout.

As to `Cn1c2ccccc2c2nc(S(=O)(=O)CC(=O)NC3CCCCC3)n(-c3ccccc3)c(=O)c21`, the Activity is 2% in data set [1], 16% at Toll-like receptor 4 [2] and 0% in data set [3]. In data set [4], the viability at 18 h, 5 µM was 50%. For the same compound, the EC50 on Toll-like receptor 4 [5] and on Toll-like receptor 4 [6] was greater than 10 µM in each case.

On to `Cn1c2c(c3nc(SCC(=O)NC4CCCCC4)n(-c4ccccc4)c(=O)c31)CCCC2`, for which the Activity is 13% in data set [1], 8% on Toll-like receptor 4 [2] and 65% in data set [3]. The viability at 18 h, 5 µM in data set [4] worked out at 106%. Besides, the concentration giving a half-maximal response (EC50) at Toll-like receptor 4 [5] and at Toll-like receptor 4 [6] was greater than 10 µM throughout.

Turning to `O=C(CCCSc1nc2c([nH]c3ccccc32)c(=O)n1-c1ccccc1)NC1CCCCC1`, the values for the Activity (in data set [1]; on Toll-like receptor 4 [2]; in data set [3]) were 2%, 8% and 0%, respectively. The viability at 18 h, 5 µM in data set [4] came to 70%. Further, the 50% effective concentration (EC50) on Toll-like receptor 4 [5] and at Toll-like receptor 4 [6] was greater than 10 µM each time.

In the case of `Cn1c2ccc(C#N)cc2c2nc(SCC(=O)NC3CCCCC3)n(-c3ccccc3)c(=O)c21`, the Activity in data set [1] is 14%; on Toll-like receptor 4 [2], 12%; in data set [3], 45%. Further, the viability at 18 h, 5 µM in data set [4] worked out at 107%. Besides, the half-maximal effective concentration (EC50) at Toll-like receptor 4 [5] and on Toll-like receptor 4 [6] was greater than 10 µM throughout.

Take `Cn1c2ccc(NC(=O)c3ccccc3)cc2c2nc(SCC(=O)NC3CCCCC3)n(-c3ccccc3)c(=O)c21`: the Activity in data set [1] was 2%; on Toll-like receptor 4 [2], 26%; in data set [3], 7%. Further, in data set [4], the viability at 18 h, 5 µM is 43%. Moreover, the EC50 at Toll-like receptor 4 [5] and at Toll-like receptor 4 [6] was greater than 10 µM each time.

Regarding `Cn1c2ccc(NC(=O)CCC(=O)O)cc2c2nc(SCC(=O)NC3CCCCC3)n(-c3ccccc3)c(=O)c21`, the values for the Activity (in data set [1]; at Toll-like receptor 4 [2]; in data set [3]) were 3%, 28% and 0%, respectively. Moreover, in data set [4], the viability at 18 h, 5 µM is 75%. The concentration giving a half-maximal response (EC50) at Toll-like receptor 4 [5] and on Toll-like receptor 4 [6] was greater than 10 µM throughout.

For `O=C(CCSc1nc2c([nH]c3ccccc32)c(=O)n1-c1ccccc1)NC1CCCCC1`, the Activity in data set [1] was determined as 3%; on Toll-like receptor 4 [2], 7%; in data set [3] it was 0%. The viability at 18 h, 5 µM in data set [4] came out at 58%. For the same compound, the half-maximal effective concentration (EC50) on Toll-like receptor 4 [5] and on Toll-like receptor 4 [6] was greater than 10 µM in each case.

For `Cn1c2ccc(-c3ccc(-c4ccccc4)cc3)cc2c2nc(SCC(=O)NC3CCCCC3)n(-c3ccccc3)c(=O)c21`, the Activity was 1% in data set [1], 31% on Toll-like receptor 4 [2] and 0% in data set [3]. In data set [4], the viability at 18 h, 5 µM was determined as 23%. Besides, the EC50 on Toll-like receptor 4 [5] and on Toll-like receptor 4 [6] was greater than 10 µM each time.

As for `C#Cc1ccc2c(c1)c1nc(SCC(=O)NC3CCCCC3)n(-c3ccccc3)c(=O)c1n2C`, the Activity amounted to 92% in data set [1], 107% on Toll-like receptor 4 [2] and 92% in data set [3]. Moreover, the viability at 18 h, 5 µM in data set [4] is 81%. The EC50 on Toll-like receptor 4 [5] is 3.27 µM; on Toll-like receptor 4 [6], 2.74 µM.

With `Cn1c2cc(Br)ccc2c2nc(SCC(=O)NC3CCCCC3)n(-c3ccccc3)c(=O)c21`, the Activity in data set [1] is 34%; at Toll-like receptor 4 [2], 40%; in data set [3] it was 73%. Besides, the viability at 18 h, 5 µM in data set [4] turned out to be 93%. For the same compound, the values for the EC50 on Toll-like receptor 4 [5] and on Toll-like receptor 4 [6] were greater than 10 µM and 4.89 µM, respectively.

Consider `Cn1c2ccc(C#C[Si](C)(C)C)cc2c2nc(SCC(=O)NC3CCCCC3)n(-c3ccccc3)c(=O)c21`, for which the Activity in data set [1] was 85%; on Toll-like receptor 4 [2], 87%; in data set [3], 78%. In addition, the viability at 18 h, 5 µM in data set [4] amounted to 73%. In addition, the half-maximal effective concentration (EC50) on Toll-like receptor 4 [5] is greater than 10 µM; on Toll-like receptor 4 [6], 3.3 µM.

Turning to `O=C(CSc1nc2c3c([nH]c2c(=O)n1-c1ccccc1)CCCC3)NC1CCCCC1`, the values for the Activity (in data set [1]; at Toll-like receptor 4 [2]; in data set [3]) were 36%, 27% and 80%, respectively. Besides, the viability at 18 h, 5 µM in data set [4] is 91%. Moreover, the EC50 is greater than 10 µM on Toll-like receptor 4 [5] and 7.12 µM at Toll-like receptor 4 [6].

`Cn1c2cc(C#N)ccc2c2nc(SCC(=O)NC3CCCCC3)n(-c3ccccc3)c(=O)c21`: the Activity in data set [1] turned out to be 6%; at Toll-like receptor 4 [2] it was 20%; in data set [3] it was 3%. For the same compound, the viability at 18 h, 5 µM in data set [4] stood at 65%. The half-maximal effective concentration (EC50) on Toll-like receptor 4 [5] and at Toll-like receptor 4 [6] was greater than 10 µM throughout.

On to `Cn1c2ccccc2c2nc(NCC(=O)NC3CCCCC3)n(-c3ccccc3)c(=O)c21`, for which the values for the Activity (in data set [1]; at Toll-like receptor 4 [2]; in data set [3]) were 2%, 10% and 1%, respectively. Also, the viability at 18 h, 5 µM in data set [4] worked out at 113%. The concentration giving a half-maximal response (EC50) on Toll-like receptor 4 [5] and at Toll-like receptor 4 [6] was greater than 10 µM throughout.

By EC50 is commonly meant the midpoint of the concentration-response curve.
